# B1: cofetuzumab pelidotin (conjugate, chains of the INN, looked up)
# VH: QVQLVQSGPEVKKPGASVKVSCKASGYTFTDYAVHWVRQAPGKRLEWIGVISTYNDYTYNNQDFKGRVTMTRDTSASTAYMELSRLRSEDTAVYYCARGNSYFYALDYWGQGTSVTVSS
# VL: EIVLTQSPATLSLSPGERATLSCRASESVDSYGKSFMHWYQQKPGQAPRLLIYRASNLESGIPARFSGSGSGTDFTLTISSLEPEDFAVYYCQQSNEDPWTFGGGTKLEIK
# modifications: auristatin-0101 payload, vc linker
# Experiments:
# [1] = Immunogenicity: anti-drug antibodies and neutralizing antibodies; type: in vivo, human
# How it was run: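 Anti-drug antibodies were measured by a validated electrochemiluminescent assay. Samples were taken on days 1 and 15 of cycle 1, day 1 of each later cycle, and at end of treatment. ADA-positive samples were tested for neutralizing antibodies by a validated competitive ligand-binding electrochemiluminescent method.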
# [2] = test system: platinum-resistant ovarian cancer; assay: Objective tumor response by RECIST v1.1, ovarian cancer; type: in vivo, human
# How it was run: (§1)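 Investigators assessed tumor response by RECIST v1.1 every 6 weeks (every-3-weeks cohorts) or every 8 weeks (every-2-weeks cohorts). CR and PR in expansion cohorts were confirmed by repeat assessment at least 4 weeks later, and ORR was calculated. NSCLC patients were preselected for moderate-to-high tumor PTK7 by IHC. Later TNBC patients were preselected for moderately high-to-high PTK7. Ovarian cancer patients were platinum-resistant and not preselected.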
# advanced NSCLC = assay: Objective tumor response by RECIST v1.1, NSCLC; type: in vivo, human
# How it was run: as §1
# advanced TNBC = assay: Objective tumor response by RECIST v1.1, TNBC; type: in vivo, human; conditions: every 3 weeks
# How it was run: as §1
# CYP3A4 = CYP3A4 (Homo sapiens, UniProt P08684); assay: Drug-drug interaction substudy with multiple-dose fluconazole; type: in vivo; conditions: PF-06647020 co-administered with multiple-dose fluconazole, 11 patients
# CYP3A4, sequence (P08684 whole entry): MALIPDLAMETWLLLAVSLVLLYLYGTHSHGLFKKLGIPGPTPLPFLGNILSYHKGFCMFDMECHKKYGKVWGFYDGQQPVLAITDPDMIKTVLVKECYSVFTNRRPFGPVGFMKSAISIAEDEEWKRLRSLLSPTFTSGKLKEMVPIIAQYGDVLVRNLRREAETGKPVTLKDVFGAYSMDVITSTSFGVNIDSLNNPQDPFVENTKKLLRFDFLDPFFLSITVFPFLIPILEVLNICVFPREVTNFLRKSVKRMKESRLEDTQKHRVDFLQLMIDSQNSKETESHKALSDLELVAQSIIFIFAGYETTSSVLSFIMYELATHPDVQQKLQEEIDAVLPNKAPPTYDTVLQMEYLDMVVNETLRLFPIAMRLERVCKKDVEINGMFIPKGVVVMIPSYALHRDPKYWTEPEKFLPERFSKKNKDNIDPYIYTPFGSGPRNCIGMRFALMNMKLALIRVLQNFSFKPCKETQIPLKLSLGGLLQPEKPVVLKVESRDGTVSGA
# How it was run: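 Single-dose test ADC was given alone in cycle 1 (reference) and co-administered with multiple-dose fluconazole in cycle 2 (test). Unconjugated payload exposure was measured as dose-normalized AUCinf and Cmax from noncompartmental analysis. Results were expressed as ratios of adjusted geometric means with 90% confidence intervals.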
# [3] = test system: patient-derived xenograft models; conditions: cited from earlier work
# [4] = every 2 weeks, N = 19, (95% CI)
# [5] = every 3 weeks, N = 44, (95% CI)
# [6] = every 2 weeks, N = 6, (95% CI), NR, not reached
# [7] = every 3 weeks, N = 25, (95% CI)
molecule,measurement,setting,value
B1,patients with ADA at baseline (not boosted by treatment),[1]; every 2 weeks cohorts,4%
same,patients with treatment-induced ADA and NAb,"[1]; every 2 weeks, 25 evaluable patients",4%
same,infusion-related reaction in ADA-positive patient,"[1]; every 2 weeks, one patient, day 1 cycle 4, resolved same day",grade 2 IRR
same,patients positive for treatment-induced ADA,"[1]; every 3 weeks, 108 evaluable patients",10.2%
same,CR (number),[2]; 2.1 mg/kg every 3 weeks,1
same,CR (number),[2]; 2.8 mg/kg every 2 weeks,1
same,PR (number),[2]; 2.8 mg/kg every 2 weeks,2
same,CR (number),[2]; 3.2 mg/kg every 2 weeks,1
same,PR (number),[2]; 3.2 mg/kg every 2 weeks,1
same,overall objective response rate,"[2]; both regimens, n = 63",27%
same,patients achieving CR,[2]; every 2 weeks,11%
same,patients achieving PR,[2]; every 2 weeks,16%
same,ORR,[2]; [4],26 (9–51) %
same,mDOR,[2]; [4],6.5 (3.9–8.3) mo
same,mPFS,[2]; [4],3.8 (3.1–7.4) mo
same,patients achieving CR,[2]; every 3 weeks,7%
same,patients achieving PR,[2]; every 3 weeks,21%
same,ORR,[2]; [5],27 (15–43) %
same,mDOR,[2]; [5],4.2 (2.8–8.3) mo
same,mPFS,[2]; [5],2.9 (2.3–5.5) mo
same,PRs (number),advanced NSCLC; 2.8 mg/kg every 3 weeks,4
same,PRs (number),advanced NSCLC; 3.2 mg/kg every 2 weeks,2
same,overall objective response rate,"advanced NSCLC; both regimens, n = 31",19%
same,CR,"advanced NSCLC; every 2 weeks, N = 6",0 N
same,PR,"advanced NSCLC; every 2 weeks, N = 6",2 N
same,ORR,"advanced NSCLC; every 2 weeks, N = 6, (95% CI)",33 (4–78) %
same,mDOR,advanced NSCLC; [6],NR (3.7–NR)
same,mPFS,advanced NSCLC; [6],2.7 (1.0–NR) mo
same,CR,"advanced NSCLC; every 3 weeks, N = 25",0 N
same,PR,"advanced NSCLC; every 3 weeks, N = 25",4 N
same,ORR,advanced NSCLC; [7],16 (5–36) %
same,mDOR,advanced NSCLC; [7],5.7 (1.5–9.9) mo
same,mPFS,advanced NSCLC; [7],2.9 (1.4–6.1) mo
same,CR,advanced TNBC; N = 29,0 N
same,PR,advanced TNBC; N = 29,6 N
same,ORR,"advanced TNBC; N = 29, (95% CI)",21 (8–40) %
same,mDOR,"advanced TNBC; N = 29, (95% CI)",4.3 (1.3–10.2) mo
same,mPFS,"advanced TNBC; N = 29, (95% CI)",1.5 (1.4–4.3) mo
same,impact of fluconazole co-administration on overall exposure,CYP3A4,did not have a notable impact
same,antitumor activity compared with standard chemotherapy,[3]; patient-derived xenograft models,greater antitumor activity than standard chemotherapy
same,antitumor effect in patient-derived xenograft models,[3]; preclinical,sustained tumor regression
same,effect on tumor-initiating cells (TICs),[3]; serial transplantation experiments,reduced the frequency of TICs

# — paper PMC9401513 (Clinical Cancer Research, 2021)
